Source: ChEMBL document CHEMBL4402567, “Structure-Activity Relationship Studies on Diversified Salicylamide Derivatives as Potent Inhibitors of Human Adenovirus Infection” (J Med Chem, 2020)

Key:
Human adenovirus 5 [1] = assay: Antiviral activity against Human adenovirus 5 infected in human A549 cells assessed as inhibition of viral entry after 48 hrs by GFP reporter gene based assay; type: functional, organism-based; details: Human mastadenovirus C, A549, 48 h
Summary of the method: (§1)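 Entry assay in A549 epithelial cells infected with HAdV5-GFP at high MOI, with compound present throughout and 48 h incubation. GFP expression is the read-out.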

Human adenovirus 5 [2] = assay: Antiviral activity against Human adenovirus 5 infected in human A549 cells asssessed as inhibition of viral entry by measuring nuclear-associated viral genome level at 5 uM after 45 mins by RT-PCR analysis (reference value: 100.24 +/- 2.77%); type: functional; set-up: scale not given: the % may be the effect or the level left
Summary of the method: (§2)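 Nuclear HAdV genome levels in treated cells were quantified at 45 min post-infection and compared with DMSO-treated cells. […] Bars are means ± SD of triplicate samples.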

Human adenovirus 5 [3] = assay: Antiviral activity against Human adenovirus 5 infected in human A549 cells assessed as inhibition of viral entry at 50 uM after 48 hrs by GFP reporter gene based assay relative to control; type: functional; details: Human mastadenovirus C, A549, 48 h; summary of the method: as §1
Human adenovirus 5 [4] = assay: Antiviral activity against Human adenovirus 5 infected in 293beta5 cells assessed as inhibition of plaque formation incubated for 7 days by GFP reporter gene assay; type: functional, organism-based; details: Human mastadenovirus C, 293beta5, 168 h
Summary of the method: (§3)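 HAdV5-GFP plaque assay in 293β5 cells at low MOI. Inhibition is expressed as percent of the infected control, with single-dose screening at 10 μM. Compounds giving >90% inhibition went on to IC50 determination. Values are means ± SD of triplicate samples from three independent experiments.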

Human adenovirus 5 [5] = assay: Antiviral activity against Human adenovirus 5 infected in 293beta5 cells assessed as inhibition of viral infection at 5 uM measured after 2 hrs post infection by gene assay relative to control; type: functional; details: Human mastadenovirus C, 293beta5, 2 h
Human adenovirus 5 [6] = assay: Antiviral activity against Human adenovirus 5 infected in human A549 cells assessed as inhibition of viral DNA replication by measuring number of viral DNA copies at 5 uM after 24 hrs by RT-qPCR analysis (reference value: 100 +/- 1.55%); type: functional; set-up: scale not given: the % may be the effect or the level left
Human adenovirus 5 [7] = assay: Antiviral activity against Human adenovirus 5 infected in 293beta5 cells assessed as inhibition of viral infection at 5 uM preincubated for 60 mins followed by viral infection by GFP reporter gene assay relative to control; type: functional; details: Human mastadenovirus C
Human adenovirus 5 [8] = assay: Antiviral activity against Human adenovirus 5 infected in human A549 cells assessed as fold reduction in virus yield at 5 uM after 48 hrs endpoint dilution method relative to control; type: functional
[9] = Cytotoxicity against human A549 cells assessed as reduction in cell viability after 48 hrs by alamar blue assay; type: cell-based
[10] = Selectivity index, ratio of CC50 for cytotoxicity against human A549 cells to IC50 for antiviral activity against Human adenovirus 5 infected in 293beta5 cells assessed as inhibition of plaque formation after 7 days; type: toxicity, cell-based; details: read-out: Ratio CC50/IC50
Human adenovirus 5 [11] = assay: Antiviral activity against Human adenovirus 5 infected in 293beta5 cells assessed as inhibition of plaque formation at 10 uM incubated for 7 days by GFP reporter gene assay relative to control; type: functional; details: Human mastadenovirus C, 293beta5, 168 h; summary of the method: as §3
Human adenovirus 5 [12] = assay: Antiviral activity against Human adenovirus 5 infected in human A549 cells assessed as inhibition of viral DNA replication at 5 uM after 24 hrs by RT-qPCR analysis relative to control; type: functional; details: Human mastadenovirus C, A549, 24 h
Human adenovirus 5 [13] = assay: Antiviral activity against Human adenovirus 5 infected in human A549 cells asssessed as inhibition of viral entry by measuring nuclear-associated viral genome level at 50 uM after 45 mins by RT-PCR analysis (reference value: 100.24 +/- 2.77%); type: functional; set-up: scale not given: the % may be the effect or the level left; summary of the method: as §2
Human adenovirus 5 [14] = assay: Antiviral activity against Human adenovirus 5 infected in human A549 cells assessed as inhibition of viral DNA replication by measuring number of viral DNA copies at 50 uM after 24 hrs by RT-qPCR analysis (reference value: 100 +/- 1.55%); type: functional; set-up: scale not given: the % may be the effect or the level left
Human adenovirus 5 [15] = assay: Antiviral activity against Human adenovirus 5 infected in 293beta5 cells assessed as inhibition of viral replication at 10 uM measured immediately post infection by GFP reporter gene assay relative to control; type: functional; details: Human mastadenovirus C
Human adenovirus 5 [16] = assay: Antiviral activity against Human adenovirus 5 infected in human A549 cells assessed as fold reduction in virus yield at 50 uM after 48 hrs endpoint dilution method relative to control; type: functional
Human adenovirus 5 [17] = assay: Antiviral activity against Human adenovirus 5 infected in 293beta5 cells assessed as inhibition of viral infection at 10 uM measured after 2 hrs post infection by GFP reporter gene assay relative to control; type: functional; details: Human mastadenovirus C, 293beta5, 2 h
Human adenovirus 5 [18] = assay: Antiviral activity against Human adenovirus 5 infected in 293beta5 cells assessed as inhibition of viral infection at 10 uM preincubated for 60 mins followed by viral infection by GFP reporter gene assay relative to control; type: functional; details: Human mastadenovirus C
Human adenovirus 5 [19] = assay: Antiviral activity against Human adenovirus 5 infected in 293beta5 cells assessed as inhibition of viral infection at 5 uM measured after 20 to 40 mins post infection by GFP reporter gene assay relative to control; type: functional; set-up: scale not given: the % may be the effect or the level left
Human adenovirus 5 [20] = assay: Antiviral activity against Human adenovirus 5 infected in human A549 cells assessed as inhibition of viral DNA replication by measuring number of viral DNA copies at 2 uM after 24 hrs by RT-qPCR analysis (reference value: 100 +/- 1.55%); type: functional; set-up: scale not given: the % may be the effect or the level left
Human adenovirus 5 [21] = assay: Antiviral activity against Human adenovirus 5 infected in human A549 cells assessed as fold reduction in virus yield at 2 uM after 48 hrs endpoint dilution method relative to control; type: functional
Human adenovirus 5 [22] = assay: Antiviral activity against Human adenovirus 5 infected in human A549 cells asssessed as inhibition of viral entry by measuring nuclear-associated viral genome level at 2 uM after 45 mins by RT-PCR analysis (reference value: 100.24 +/- 2.77%); type: functional; set-up: scale not given: the % may be the effect or the level left; summary of the method: as §2

| Compound | IC50 (Human adenovirus 5 [1]) | IC50 (Human adenovirus 5 [4]) | CC50 at 48 h [9] | selectivity ratio at 168 h [10] | inhibition at 10 µM (Human adenovirus 5 [11]) | further results |
| --- | --- | --- | --- | --- | --- | --- |
| O=C(Nc1cc(F)cc(C(F)(F)F)c1)c1ccc(Cl)cc1O | 260 nM | 110 nM | 20600 nM | 187 | – | Activity (Human adenovirus 5 [2]): 54.74%; inhibition at 50 µM (Human adenovirus 5 [3]): 100%; inhibition at 5 µM (Human adenovirus 5 [5]): > 50%; Activity (Human adenovirus 5 [6]): 68.17%; inhibition at 5 µM (Human adenovirus 5 [7]): > 50%; fold change (FC) (Human adenovirus 5 [8]): 385 |
| O=C(N[C@@H](Cc1ccccc1)C(=O)Nc1ccc([N+](=O)[O-])cc1Cl)c1cc(Cl)ccc1O | – | 7000 nM | 15200 nM | – | 100% | – |
| C[C@@H](NC(=O)c1cc(Cl)ccc1O)c1ccccc1 | – | – | 84600 nM | – | 100% | – |
| C[C@H](NC(=O)c1cc(Cl)ccc1O)c1ccccc1 | – | 2540 nM | 199000 nM | 78.5 | 100% | – |
| O=C(Nc1ccc([N+](=O)[O-])c(Cl)c1)c1cc(Cl)ccc1O | – | 1000 nM | – | – | 100% | – |
| CC[C@@H](C)[C@H](NC(=O)c1cc(Cl)ccc1O)C(=O)Nc1ccc([N+](=O)[O-])cc1Cl | 2500 nM | 160 nM | 20200 nM | 128 | – | Activity (Human adenovirus 5 [2]): 0.54%; inhibition at 5 µM (Human adenovirus 5 [5]): > 50%; Activity (Human adenovirus 5 [6]): 2.33%; inhibition at 5 µM (Human adenovirus 5 [7]): > 50%; fold change (FC) (Human adenovirus 5 [8]): 10; inhibition at 5 µM (Human adenovirus 5 [12]): > 90% |
| CC(C)[C@H](NC(=O)c1cc(Cl)ccc1O)C(=O)Nc1ccc([N+](=O)[O-])cc1Cl | 11200 nM | 450 nM | 200000 nM | 444 | 100% | Activity (Human adenovirus 5 [13]): 91.82%; Activity (Human adenovirus 5 [14]): 60.09%; inhibition at 10 µM (Human adenovirus 5 [15]): < 50%; fold change (FC) (Human adenovirus 5 [16]): 213 |
| CC(C)[C@H](NC(=O)c1cc(Cl)ccc1NS(C)(=O)=O)C(=O)Nc1ccc([N+](=O)[O-])cc1Cl | 1380 nM | 680 nM | 174000 nM | 256 | 99.1% | inhibition at 10 µM (Human adenovirus 5 [17]): > 50%; inhibition at 50 µM (Human adenovirus 5 [3]): 99.1%; inhibition at 10 µM (Human adenovirus 5 [18]): > 50%; Activity (Human adenovirus 5 [13]): 16.68%; Activity (Human adenovirus 5 [14]): 4.56%; fold change (FC) (Human adenovirus 5 [16]): 1 |
| O=C(Nc1cc(F)cc(C(F)(F)F)c1)c1cc(Cl)ccc1O | 2230 nM | 180 nM | 120000 nM | 667 | 100% | inhibition at 50 µM (Human adenovirus 5 [3]): 100%; Activity (Human adenovirus 5 [13]): 66.96%; Activity (Human adenovirus 5 [14]): 82.41%; inhibition at 10 µM (Human adenovirus 5 [15]): < 50%; fold change (FC) (Human adenovirus 5 [16]): 989 |
| O=C(NCc1ccc([N+](=O)[O-])cc1Cl)c1cc(Cl)ccc1O | – | 1400 nM | 51400 nM | 36.7 | 100% | – |
| O=C(Nc1ccc([N+](=O)[O-])cc1)c1cc(Cl)ccc1O | – | 110 nM | – | – | – | Activity (Human adenovirus 5 [2]): 15.48%; inhibition at 50 µM (Human adenovirus 5 [3]): 100%; inhibition at 5 µM (Human adenovirus 5 [5]): > 50%; Activity (Human adenovirus 5 [6]): 0.51%; inhibition at 5 µM (Human adenovirus 5 [7]): > 50%; fold change (FC) (Human adenovirus 5 [8]): 137; inhibition at 5 µM (Human adenovirus 5 [12]): > 90% |
| O=C(Nc1cc([N+](=O)[O-])ccc1F)c1cc(Cl)ccc1O | – | 310 nM | 8100 nM | 26.2 | 100% | – |
| O=C(Cc1cc(Cl)ccc1O)Nc1ccc([N+](=O)[O-])cc1Cl | – | – | – | – | 0% | – |
| O=C(Nc1ccc(F)c(F)c1)c1cc(Cl)ccc1O | – | 270 nM | 8000 nM | 29.6 | 100% | – |
| CN(Cc1ccc(F)cc1)C(=O)c1cc(Cl)ccc1O | – | – | – | – | 0% | – |
| O=C(Nc1ccc([N+](=O)[O-])cc1Cl)c1cc(Cl)ccc1O [NICLOSAMIDE] | 1220 nM | 600 nM | – | – | 100% | Activity (Human adenovirus 5 [2]): 49.51%; inhibition at 50 µM (Human adenovirus 5 [3]): 100%; Activity (Human adenovirus 5 [6]): 0.05%; fold change (FC) (Human adenovirus 5 [8]): 82 |
| C[C@@H](NC(=O)c1cc(Cl)ccc1O)c1ccc(F)cc1 | – | 3020 nM | > 200000 nM | > 66.2 | 100% | – |
| O=C(Nc1cc(C(F)(F)F)cc(C(F)(F)F)c1)c1cc(Cl)ccc1O [IMD-0354] | – | 60 nM | 4100 nM | 68.3 | 100% | – |
| CC(C)(NC(=O)c1cc(Cl)ccc1O)c1ccc(F)cc1 | – | 3460 nM | > 200000 nM | > 57.8 | 100% | – |
| C[C@@H](NC(=O)c1cc(Cl)ccc1O)c1ccc(Cl)cc1 | – | – | 31100 nM | – | 100% | – |
| O=C(Nc1ccc([N+](=O)[O-])cc1F)c1cc(Cl)ccc1O | 1570 nM | 50 nM | 10900 nM | 218 | – | Activity (Human adenovirus 5 [19]): 34%; Activity (Human adenovirus 5 [20]): 75.85%; fold change (FC) (Human adenovirus 5 [21]): 1.8; Activity (Human adenovirus 5 [22]): 57.6% |
| O=C(CNC(=O)c1cc(Cl)ccc1O)Nc1ccc([N+](=O)[O-])cc1Cl | – | 2430 nM | 129000 nM | 53.2 | 100% | – |
